In series [1] the test system is iNOS protein expression in LPS-activated BV-2 microglial cells. Briefly: Inducible NOS protein expression by immunohistochemistry. The series is classed as cell-based, murine. The note with it: LPS-activated BV-2 cells; 4.4 and 8.9 µM chalcone (1). The gist of the method: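 LPS (E. coli O111:B4, 1 µg/ml, 24 h) activated BV-2 cells at 0.5 × 10^6 cells/ml in phenol-red-free DMEM with 5 % FBS and 3 mM L-glutamine. Test compound came from DMSO stock diluted in HBSS + 5 mM HEPES pH 7.4, with final DMSO <0.5 %. Cells were fixed (4 % paraformaldehyde), permeabilised (0.1 % Triton X-100/PBS) and given rabbit N-terminal anti-iNOS, then Alexa Fluor 488 anti-rabbit (each 2 h, 37 °C), with propidium iodide counterstain and confocal imaging. Dexamethasone 1 µM served as comparator.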

For series [2], the system named is LPS-activated BV-2 microglial cells. Briefly: NO. The series is classed as cell-based, murine. As to conditions: for IC50: read-out: LPS-NO2 IC50.
For series [3], the system named is LPS-stimulated BV-2 microglia cells. Description: Inflammatory cytokines Multi-Analyte ELISArray MEM-004A. The series is classed as cell-based, murine. As to conditions: LPS-activated BV-2 cells, 24 h supernatant. The gist of the method: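 BV-2 cells were activated with E. coli O111:B4 LPS (1 µg/ml) plus test compound (final DMSO <0.5 %). Supernatants taken at 24 h were stored at −20 °C, then incubated with capture antibodies and mixed antigen standards (2 h, RT), biotinylated detection antibodies (1 h, RT), avidin–HRP (30 min) and development reagent. Absorbance was read at 450 nm, corrected at 570 nm. Results are % of LPS controls, mean ± STD, n = 2, Student's t test.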

The nature of series [4]: Cell viability by resazurin. The series is classed as cell-based. As to conditions: mouse. (Resazurin is reduced to fluorescent resorufin, in cell work by metabolically active cells.)

Entries after “also recorded” stand apart in the source; their conditions may differ. Read-outs that look alike come from different tables or passages of the source. Where only a bound is given, the exact number is not on record here.

Regarding `COc1cc(/C=C/C(=O)c2ccc(OC)c(OC)c2O)cc(OC)c1OC` [Compound 1, 2′-hydroxy-3,4,5,3′,4′-pentamethoxychalcone], the iNOS protein expression result in series [1] is given as “reducing iNOS protein expression; also recorded: reduction of iNOS protein”. The “NO inhibition / anti-inflammatory effect (in words)” value in series [2] (BV-2 cells, LPS 1 µg/ml) is “complete inhibition of NO”. Further, in series [3], the “IL-1α production and release” value is recorded as “attenuated”; the “IL-6 production and release” value is “attenuated”; the “IL-10 production and release” value was “attenuated”. The molecule further registered a CC50 in series [4] (BV-2 microglial cells) of 18.3 µM.

For `COc1cc(/C=C/C(=O)c2ccccc2O)cc(OC)c1OC` [Compound 2, 2′-hydroxy-3,4,5-trimethoxychalcone], in series [2] (BV-2 cells, LPS 1 µg/ml, 24 h, regression of min. 5 concentrations below 40 µM, n = 4), the IC50 stood at 2.2 µM.

In the case of `C[C@@H]1C[C@H]2[C@@H]3CCC4=CC(=O)C=C[C@]4(C)[C@@]3(F)[C@@H](O)C[C@]2(C)[C@@]1(O)C(=O)CO` [Dexamethasone, reference compound], the CC50 in series [4] was > 50 µM.

Regarding `CC(=N)NCCCC[C@H](N)C(=O)O` [L-NIL, L-N6-(1-iminoethyl)lysine, reference compound], the IC50 in series [2] (Mus musculus, BV-2, 24 h) came to 3.1 µM.

Usually CC50 stands for the concentration giving 50% cytotoxicity. What is called IC50 is the concentration that gives 50% inhibition.

These data come from publication PMC4390068 (Medicinal chemistry research : an international journal for …, 2014).
